Data set [1] concerns the target Neuropeptide Y receptor type 2 (Homo sapiens) (UniProt P49146). Description: Displacement of [125I]peptide YY from neuropeptide Y2 receptor in human KAN-TS cells at 10^-5 M. In kind it is cell-based. The procedure, abridged:
(§1)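 Radioligand binding screen run at a single test concentration of 10^-5 M. Each target used its stated receptor source (human recombinant CHO or HEK-293 cells, endogenous cell lines, or rat tissue membranes) with the listed radioligand.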
On the technique in general: In a radioligand displacement assay an active substance lowers the binding of a labelled ligand.

The test system of data set [2] is Rattus norvegicus. The experiment in a line: Anticonvulsant activity in pilocarpine-induced status epilepticus Sprague-Dawley rat model at 30 mg/kg, ip after 2 hrs during post stage 3 seizure. Type of data set: functional, organism-based. The gist of the method:
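Rats given pilocarpine 50 mg/kg ip and observed to first convulsive seizure (Racine stage 3–5, time zero); test drug then given ip in 0.5% methylcellulose. Efficacy = halting further stage 3–5 convulsive seizures; scored protected/tested, time after first stage 3 seizure.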

Data set [3] addresses Kappa-type opioid receptor (Rattus norvegicus) (UniProt P34975). Description: Displacement of [3H]U 69593 from rat recombinant kappa-type opioid receptor expressed in CHO cells at 10^-5 M. Type of data set: cell-based. The procedure, abridged: (§2)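 Radioligand displacement screen with the test agent at a single 10^-5 M concentration; receptor source and radioligand per target as tabulated (recombinant human cell lines or rat cerebral cortex/urinary bladder).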

In data set [4] the target is C-X-C chemokine receptor type 2 (Homo sapiens) (UniProt P25025). The experiment in a line: Displacement of [125I]IL-8 from human recombinant CXCR2 receptor expressed in HEK293 cells at 10^-5 M. Type of data set: cell-based. The procedure, abridged:
as §1

The target in data set [5] is Adrenergic receptor alpha-1 (Rattus norvegicus) (UniProt P15823+P23944+P43140). Description: Displacement of [3H]prazosin from rat cerebral cortex Alpha-1 adrenergic receptor at 10^-5 M. Type of data set: tissue-based. The gist of the method:
as §2

In data set [6] the test system is Mus musculus. Description: Anticonvulsant activity in mouse assessed as protection against maximal electric shock-induced seizures at 3 mg/kg, ip measured after 0.5 hrs. In kind it is functional, organism-based. The procedure, abridged:
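Mice dosed ip with suspension in 0.5% methylcellulose; maximal electroshock applied at the listed time after dosing. Protection = abolition of hindlimb tonic extension component of seizure; reported as animals protected/animals tested.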

Data set [7] is filed under the species Rattus norvegicus. Description: Displacement of [3H]TCP from rat cerebral cortex PCP receptor at 10^-5 M. In kind it is tissue-based. The gist of the method:
as §2

A further data set relates to U-937. Description: Displacement of [125I]TNF-alpha from TNF-alpha receptor in human U937 cells at 10^-5 M. In kind it is cell-based. The gist of the method: as §1
The subject of data set [8] is Mus musculus. Description: Anticonvulsant activity in mouse assessed as protection against 6 Hz psychomotor seizure at 20 mg/kg, ip after 4 hrs. In kind it is functional, organism-based. The procedure, abridged: (§3)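 Suspension in 0.5% methylcellulose given ip to mice; corneal stimulation with 0.2 ms monopolar rectangular pulses at 6 Hz for 3 s from a constant current device, mice restrained then released to observation cage. Protected if normal exploratory behaviour resumed within 10 s of stimulation. Scored as protected/tested, 4 mice per group.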

Data set [9] relates to Rattus norvegicus. The experiment in a line: Anticonvulsant activity in rat assessed as protection against maximal electric shock-induced seizures at 30 mg/kg, ip measured after 0.5 hrs. Type of data set: functional, organism-based. The procedure, abridged:
(§4)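 Rats dosed ip or orally as 0.5% methylcellulose suspension; maximal electroshock at listed time. Protection = abolition of hindlimb tonic extension; 4 rats per group, scored protected/tested.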

Data set [10] concerns Mus musculus. The experiment in a line: Anticonvulsant activity in mouse assessed as protection against 6 Hz psychomotor seizure at 40 mg/kg, ip after 0.5 hrs. Type of data set: functional, organism-based. The procedure, abridged: as §3
Data set [11] concerns Rattus norvegicus. Description: Anticonvulsant activity in rat assessed as protection against maximal electric shock-induced seizures at 30 mg/kg, po measured after 4 hrs. In kind it is functional, organism-based. The gist of the method:
as §4

In data set [12] the test system is Mus musculus. Description: Half life in CD1 mouse plasma at 12.92 mg/kg, ip measured up to 240 mins by LC/ESI-MS/MS analysis. The settings on record: in vivo, 4 h. Type of data set: ADME, organism-based.
The nature of data set [13]: Neurotoxicity in ip dosed mouse after […] by rotarod test. In kind it is toxicity, organism-based. The settings on record: in vivo. (Falling from the rotarod earlier than controls is read as motor impairment.)
Data set [14] in a line: Ratio of drug level in brain to plasma in CD1 mouse at 12.92 mg/kg, ip administered as single dose measured after 5 mins by LC/ESI-MS/MS analysis. Type of data set: ADME, organism-based. Particulars: brain and plasma, read-out: BPR.
The nature of data set [15]: Ratio of drug level in brain to plasma in CD1 mouse at 12.92 mg/kg, ip administered as single dose measured after 60 mins by LC/ESI-MS/MS analysis. Type of data set: ADME, organism-based. The settings on record: brain and plasma, read-out: BPR.
Data set [16] can be described thus: MRT in CD1 mouse plasma at 12.92 mg/kg, ig measured up to 240 mins by LC/ESI-MS/MS analysis. Particulars: po. In kind it is ADME, organism-based.
Data set [17] is described as follows: Ratio of drug level in brain to plasma in CD1 mouse at 12.92 mg/kg, ip administered as single dose measured after 15 mins by LC/ESI-MS/MS analysis. In kind it is ADME, organism-based. Particulars: brain and plasma, read-out: BPR.
The next data set deals with Vibrio harveyi. Description: Antimutagenic activity against Vibrio harveyi BB7M assessed as inhibition of NQNO-induced mutagenicity after 48 hrs. In kind it is functional. The procedure, abridged: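 V. harveyi cultures grown exponentially to A600 0.1 at 30 °C, exposed to test compound for 15 min, then to NQNO, and grown on to A600 0.3–0.4. 5 × 10⁶ cells plated on BOSS agar with neomycin (100, final). Neomycin-resistant colonies counted after 48 h at 30 °C. Result given as % inhibition of NQNO mutagenicity; three independent repeats.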

Data set [18] has as its system Mus musculus. The experiment in a line: Neurotoxicity in mouse at 100 mg/kg, ip after 0.5 hrs by rotarod test. In kind it is toxicity, organism-based. The settings on record: in vivo. The procedure, abridged: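 Mice were dosed ip with compound suspended in 0.5% methylcellulose. Rotarod: a 1 in. knurled rod turning at 6 rpm. Neurotoxicity was scored as failure to stay on the rod for at least 1 min in each of three trials. Results are given as the number of animals affected out of the number tested.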

Data set [19] in a line: Cmax in CD1 mouse brain at 12.92 mg/kg, ip measured up to 240 mins by LC/ESI-MS/MS analysis. In kind it is ADME, organism-based. Set-up: dose 12.92 mg/kg, route intraperitoneal.
The nature of data set [20]: AUC (0 to infinity) in CD1 mouse brain at 12.92 mg/kg, ip measured up to 240 mins by LC/ESI-MS/MS analysis. Set-up: dose 12.92 mg/kg, route intraperitoneal, time infinity. In kind it is ADME, organism-based.
A short description of the next data set: in vitro. The settings on record: mouse, liver microsomes.
A short description of data set [21]: Ratio of drug level in brain to plasma in CD1 mouse at 12.92 mg/kg, ig administered as single dose measured after 120 mins by LC/ESI-MS/MS analysis. In kind it is ADME, organism-based. The settings on record: brain and plasma, po, read-out: BPR.
Data set [22] in a line: Half life in CD1 mouse plasma at 1 mg/kg, iv measured up to 240 mins by LC/ESI-MS/MS analysis. In kind it is ADME, organism-based. The procedure, abridged: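 Male CD1 mice, fasted overnight, were dosed iv at 1 mg/kg. Under ketamine/xylazine, blood was collected at 0, 5, 15, 30, 60, 120 and 240 min, one sample per animal, four mice per time point. Plasma concentrations were measured by LC/ESI-MS/MS. Terminal t1/2 was taken as 0.693/kz, with kz from log-linear regression, using non-compartmental analysis.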

The nature of data set [23]: Ratio of drug level in brain to plasma in CD1 mouse at 1 mg/kg, iv administered as single dose measured after 120 mins by LC/ESI-MS/MS analysis. Particulars: brain and plasma, read-out: BPR. In kind it is ADME, organism-based.
The nature of data set [24]: MRT in CD1 mouse plasma at 1 mg/kg, iv measured up to 240 mins by LC/ESI-MS/MS analysis. In kind it is ADME, organism-based.
Data set [25] relates to Mus musculus. Description: Anticonvulsant activity in ip dosed mouse assessed as protection against maximal electric shock-induced seizures measured after […]. Type of data set: functional.
The nature of data set [26]: Ratio of drug level in brain to plasma in CD1 mouse at 1 mg/kg, iv administered as single dose measured after 60 mins by LC/ESI-MS/MS analysis. Type of data set: ADME, organism-based. Particulars: brain and plasma, read-out: BPR.

The structures appear in SMILES notation. Activity calls are given as the source filed them. No cut-off for these calls is given here.

C-X-C chemokine receptor type 2 (Homo sapiens), sequence (P25025 whole entry): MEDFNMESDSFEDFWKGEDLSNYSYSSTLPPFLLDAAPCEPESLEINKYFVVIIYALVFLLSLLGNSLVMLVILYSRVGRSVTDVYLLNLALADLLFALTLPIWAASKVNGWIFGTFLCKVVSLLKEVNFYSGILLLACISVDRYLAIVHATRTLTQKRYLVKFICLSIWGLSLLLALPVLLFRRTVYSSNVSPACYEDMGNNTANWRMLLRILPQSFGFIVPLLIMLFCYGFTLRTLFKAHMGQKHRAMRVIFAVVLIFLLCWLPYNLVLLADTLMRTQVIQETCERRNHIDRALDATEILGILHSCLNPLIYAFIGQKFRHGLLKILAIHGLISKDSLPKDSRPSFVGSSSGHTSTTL
Kappa-type opioid receptor (Rattus norvegicus), sequence (P34975 whole entry): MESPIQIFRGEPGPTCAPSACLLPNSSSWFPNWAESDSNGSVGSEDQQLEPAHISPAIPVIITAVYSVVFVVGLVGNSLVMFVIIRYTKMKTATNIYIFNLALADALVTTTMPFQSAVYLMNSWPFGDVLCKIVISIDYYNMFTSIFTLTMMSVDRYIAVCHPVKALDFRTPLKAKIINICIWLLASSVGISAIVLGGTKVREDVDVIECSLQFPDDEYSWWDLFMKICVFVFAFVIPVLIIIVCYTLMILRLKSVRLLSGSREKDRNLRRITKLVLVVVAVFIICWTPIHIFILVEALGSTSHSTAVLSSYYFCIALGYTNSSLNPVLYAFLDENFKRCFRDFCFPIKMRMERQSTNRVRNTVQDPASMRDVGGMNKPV
Neuropeptide Y receptor type 2 (Homo sapiens), sequence (P49146 whole entry): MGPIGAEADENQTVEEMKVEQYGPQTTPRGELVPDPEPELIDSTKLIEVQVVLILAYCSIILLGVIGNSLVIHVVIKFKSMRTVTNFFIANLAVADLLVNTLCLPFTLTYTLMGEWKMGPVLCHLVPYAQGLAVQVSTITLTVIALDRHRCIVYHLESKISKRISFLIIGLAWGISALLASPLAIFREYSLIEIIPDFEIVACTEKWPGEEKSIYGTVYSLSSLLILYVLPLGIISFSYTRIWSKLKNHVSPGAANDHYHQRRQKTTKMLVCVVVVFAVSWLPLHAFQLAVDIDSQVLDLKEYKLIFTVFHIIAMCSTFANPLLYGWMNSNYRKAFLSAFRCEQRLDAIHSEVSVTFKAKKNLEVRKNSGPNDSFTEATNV

Regarding `Cc1cccc(C)c1OCCOCCN[C@H](C)CO`, the inhibition was -5.1% in data set [1]; 29.3% in data set [3]; 2.9% in data set [4]; 32.3% in data set [5]; 9.6% in the data set listed under Rattus norvegicus [7]; 5.1% with U-937. Besides, the outcome in the data set on Rattus norvegicus [2] and with Mus musculus [6] was inactive.

For `Cc1cccc(C)c1OCCOCCN[C@@H](C)CO`, the result with Rattus norvegicus [2], with Mus musculus [6], in the data set with Mus musculus [8] and with Rattus norvegicus [11] was inactive. Further, the inhibition in data set [3] was determined as 54%; in data set [4], 2.7%; in data set [5] it was 28.3%; in the data set listed under Rattus norvegicus [7], 5.8%; in the data set on U-937 it was 4.6%. In addition, the result with Rattus norvegicus [9] and with Mus musculus [10] was Active.

In turn, `Cc1cccc(C)c1OCCOCCN[C@H](C)CO.Cl` returned a t1/2 in the data set on Mus musculus [12] of 77.2 min. This compound also displayed a TD50 at […] in data set [13] of 33.3 mg/kg. Further, the Kp at 5 min in data set [14] came out at 1.13. For the same compound, the Kp at 1 h in data set [15] came out at 1.91; in [26], 3.58. Also, the figures for the MRT in [16] and in data set [24] were 40.3 min and 55.6 min, respectively. The Kp at […] in [17] was 2.55. Besides, the “inhibition (INH)” value in the data set on Vibrio harveyi was 69%. For the same compound, the Activity entry with Mus musculus [18] is “Toxic”. The concentration in data set [19] peaked (Cmax) at 2360 ng/mL. In [20], this compound registered an AUC(0-inf) of 2160 ng·h/mL. Moreover, in “in vitro”, the intrinsic clearance (microsomal CLint) at 20 µM was determined as 47 µL/min/mg. In addition, the Kp at 2 h in data set [21] was 3.18; in [23] it was 6.66. Also, in [22], the half-life amounted to 51.5 min. Besides, in the data set with Mus musculus [25], the ED50 turned out to be 12.9 mg/kg.

For orientation: inhibition means the change of the read-out against control, counted positive when it falls. By TD50 is commonly meant the 50% point of the dose-response relation for the toxic effect studied. A higher TD50 goes with lower toxicity. In general, MRT refers to the average time that molecules of a dose stay in the body. The Cmax is the highest concentration seen after dosing. For orientation: AUC(0-inf) means the area under the concentration-time curve extrapolated to infinity. Broadly, the microsomal CLint is a measure of how fast metabolising enzymes remove a compound, apart from limits set by blood flow. For orientation: half-life means how long it takes for the measured level to halve. A lower half-life goes with fast loss. One may read the ED50 as the dose that gives a 50% effect, or the effect in half of the subjects.
